# High-throughput results as filed in PubChem BioAssay.
# PMI act hi M6P = PMI (human) activation, high substrate; AID 1216; activation factor at 20 µM; P34949; coupled PMI enzyme assay, resazurin fluorescence, 20 min; active compounds read high; 1 = untreated enzyme, 0 = substrate-free blank; hit rate 0.34% among 190,000;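 active means activation factor of 2 or more at 20 µM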
# Target sequence (P34949 whole entry, looked up): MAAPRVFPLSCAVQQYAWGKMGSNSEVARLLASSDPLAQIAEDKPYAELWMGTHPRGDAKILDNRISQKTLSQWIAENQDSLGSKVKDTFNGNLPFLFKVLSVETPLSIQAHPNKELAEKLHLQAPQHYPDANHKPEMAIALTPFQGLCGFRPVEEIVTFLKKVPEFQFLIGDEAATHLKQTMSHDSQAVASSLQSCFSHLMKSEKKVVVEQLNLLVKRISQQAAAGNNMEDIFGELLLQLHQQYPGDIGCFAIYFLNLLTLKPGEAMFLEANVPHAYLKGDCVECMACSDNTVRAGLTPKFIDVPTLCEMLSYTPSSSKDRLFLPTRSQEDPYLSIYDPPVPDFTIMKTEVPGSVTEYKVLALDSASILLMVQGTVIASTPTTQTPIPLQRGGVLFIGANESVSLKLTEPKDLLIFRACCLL
#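 Test system – human PMI in coupled enzyme assay · Timing – 20 min incubation at room temperature · Detection – Diaphorase-driven resazurin-to-resorufin fluorescence, excitation 544, emission 590 nm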
# L major viab = Leishmania major promastigote growth inhibition. inhibition, % at 10 µM. Leishmania major promastigotes, resazurin fluorescence viability. hit rate 9% among 200,000; in the data active means inhibition above about 50%;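 further: promastigotes grown with compound for 44 hours at 28 °C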
# PTEN del growth = PTEN-deleted cell growth suppression; AID 827; viability, % at 10 µM; HCT116 PTEN-null viability, CellTiter-Glo, 60 h; active compounds read low; hit rate 1.2% among 140,000;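 active means viability at or below a set limit, 4 SD under the median of all tested compounds, cut at about 3.7% in these data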;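 further: PTEN knockout HCT116 line with beta catenin targeted HCT116 as companion control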
# PMI act = activators of human phosphomannose isomerase. purified human PMI, coupled resazurin fluorescence, 20 min; active compounds read high; 1 = vehicle control, 0 substrate-free wells. activation factor at 20 µM. hit rate 0.005% among 190,000. AID 1214;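 active means activation factor of 2 or more at 20 µM, relative to plate controls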
# bCat KO growth = beta-catenin-lacking colon tumor cell growth suppression. hit rate 1.5% among 140,000. HCT116 beta-catenin knockout viability, CellTiter-Glo, 60 h; active compounds read low. viability, % at 10 µM. AID 818;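 active means viability at or under a set limit, the compound median less 4 SD, cut at about 6% in these data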;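 further: 0% = Hyamine 1622 control at 20 µM and 100% = untreated cell control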
# An asterisk follows results filed as active; / = no result given. In the library only some 9.6% were active in any assay of this set; here they are far more common.
SMILES,PMI act hi M6P,L major viab,PTEN del growth,PMI act,bCat KO growth
COP(=O)(OC)c1nc(-c2cccc3ccccc23)oc1NCCc1ccccc1,1,71*,83,0.9,90
Cc1cc(C)c(C)c(OCCOCCN2CCOCC2)c1,0.9,55*,91,0.9,95
Cc1cc(C(=O)CCl)c(C)n1-c1cccc([N+](=O)[O-])c1,1,101*,/,1.2,/
CN(CCc1cnn(C)c1)Cc1cn[nH]c1-c1ccc(-c2ccccc2)cc1,1.1,90*,/,1,/
Cc1cc(Cl)cc(C)c1OCCCCn1ccnc1,1,100*,63,0.9,53
CC1=NNC(=O)/C1=C\c1cn(-c2ccccc2)nc1-c1ccc(F)cc1,0.8,100*,/,0.9,/
COc1cccc(NC(=S)N2CCC(N(C)CC3CCCO3)CC2)c1 (stereo not given),0.9,94*,97,0.9,88
O=C(CCl)Nc1ccc(Oc2cnc3ccccc3n2)cc1,1,66*,8,1,11
COc1ccc(S(=O)(=O)N2CCN(c3ccc4nnc(-c5ccc(F)cc5)n4n3)CC2)cc1,0.9,99*,27,0.8,34
COc1ccc(N=C2SC(CC(=O)Nc3ccc(OC)cc3OC)C(=O)N2C)cc1 (stereo not given),1,44,97,1,93
CC[n+]1ccccc1/C=C/c1ccc(N(C)C)cc1,1,96*,/,0.7,/
CCCCCC(=O)Nc1nc(C)c(-c2csc(Nc3ccccc3OCC)n2)s1,0.8,52*,87,0.8,108
CS(=O)(=O)c1ccc(Cl)c(NC(=O)CSc2nc3ccccc3c(=O)n2CCCN2CCOCC2)c1,1,85*,93,1,93
CCC(C)OC(=O)C1=C(C)OC23OC(N)=C(C#N)C12C(=O)c1ccccc13 (stereo not given),0.7,86*,96,0.8,89
CCN1CCCC1CNCC(O)COc1ccc(C(C)(C)C)cc1C (stereo not given),1.1,86*,/,1.1,/
Cc1ccccc1OCCCC(=O)Nc1nncs1,1,2,/,1,/
Cc1cccc(C)c1NC(=O)c1cn(-c2ccccc2)nc1-c1ccccc1,1,-5,95,1,89
CCOc1ccc(N2C(=O)C(Cl)=C(Nc3ccccc3O)C2=O)cc1,1,2,68,0.9,57
Cc1cc(C)n2nc(SCC(=O)c3cc(C)n(-c4cc(C)on4)c3C)nc2n1,1.1,2,78,1.1,74
COc1cc(/C=N/n2nnnc2N)ccc1OCc1c(C)no[n+]1[O-],1,54*,89,1,84
N=c1c2c(n(Cc3ccc(F)cc3)c3c1CCC3)CCC2,1,100*,21,1.1,16
O=C(CSCc1ccc(Br)cc1)Nc1ccc(S(=O)(=O)N2CCOCC2)cc1,0.9,100*,74,0.8,66
COc1ccccc1CNC(=O)/C=C/c1ccc(Br)o1,1.3,2,/,1.3,/
CC(Cc1cccs1)NC(=S)Nc1ccc(Cl)cc1 (stereo not given),0.9,11,47,1,30
C(=C1/CCCC2=C1Nc1ncnn1C2c1ccccc1)/c1ccccc1 (stereo not given),0.9,100*,1.5*,1,1.5*
SMILES,PMI act hi M6P,L major viab,PTEN del growth,PMI act,bCat KO growth
CCC(C)/C(C)=N/NC(=O)c1ccccc1OCCOc1ccccc1 (stereo not given),0.9,7,/,0.9,/
CCN(CC)S(=O)(=O)c1ccc(N2CCOCC2)c(NC(=O)C(=O)c2c(-c3ccccc3)cc3ccccn23)c1,0.9,24,86,0.9,89
COc1cccc(/C=N/Nc2ccc(C(=O)O)cc2)c1O,1.6,5,/,1.6,/
C=CCc1ccccc1OCC(O)CN1CCN(CCN2C(=O)c3cccc4cccc(c34)C2=O)CC1 (stereo not given),1.4,100*,3.7*,1.2,2.4*
c1coc(-c2nnc(SCc3nc4ccccc4[nH]3)o2)c1,1,4,93,1,94
O=C(CSc1ccc(F)cc1)NC(=O)NCc1ccccc1,0.9,-4,/,0.9,/
CC(c1ccccc1)N1CCc2[nH]c(=S)[nH]c(=O)c2C1 (stereo not given),1.1,17,/,1.2,/
